Measured values taken from article PMC3419596 (Cell stem cell, 2012).
“Also recorded” adds a separate entry of the source. Where two headings read alike, the source gives them in different places.

Experiments:
[1] = system: T-GFP mESCs; assay: Mesoderm inhibition assay, T-GFP mESC flow cytometry; assay type: cell-based, mouse; details: added at day 1 of differentiation
[2] = system: Myh6-GFP mESC; assay: mESC cardiogenesis assay, Myh6-GFP reporter; assay type: cell-based, mouse
[3] = system: Activin A signaling (Lefty1 target gene); assay: Lefty1 mRNA in Cripto−/− mESC, Activin A-induced; assay type: cell-based, mouse; details: 5μM, Cripto−/− mESCs
How it was run: (§1)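 Cripto−/− mESCs are moved to serum-free conditions. At day 2 of embryoid body formation they receive 15 ng/ml Activin A or 15 ng/ml TGFβ2 together with test compound. Lefty1 mRNA is measured by RT-qPCR (SYBR Green) on cDNA from total RNA. The TGFβ2 arm is also run as a time course, with a serum-free-medium-alone control. Data are mean ± SEM of ≥3 biological replicates; Student's t-test.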

[4] = system: calcium channel; assay: Calcium inhibition as mechanism of ITD-1 activities
[5] = system: TGFBR2; assay: TGFBR2 internalization; assay type: cell-based; details: HA-TGFBR2-mCherry, presence of TGFβ2 ligand
[6] = system: TGFBR1; assay: TGFBR1 protein levels by Western blot, overexpressed in HEK293T; assay type: cell-based, human; details: 24h, 5μM
[7] = system: BMP signaling; assay: BMP signaling inhibition; assay type: cell-based
[8] = system: HEK293T cells; assay: Toxicity control for inhibitory activity; assay type: cell-based, human
How it was run: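 Toxicity in the reporter assays is judged from Renilla luciferase levels, Alamar Blue viability or microscopy. Doses judged toxic are removed before IC50/EC50 curve fitting.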

[9] = system: SMAD2/3 phosphorylation induced by TGFβ2; assay: p-SMAD2/3 Western blot in HEK293T cells, TGFβ2 stimulation; assay type: cell-based, human
How it was run: (§2)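 HEK293T cells are treated with test compound and stimulated with Activin A or TGFβ. Cells are washed in cold PBS, lifted with enzyme-free buffer and lysed in ice-cold RIPA with protease and phosphatase inhibitors. Lysates are run on 10% SDS-Tris-glycine gels, blotted to PVDF and blocked and probed in 5% skim milk/TBST; detection by ECL or infrared imaging. p-SMAD2/3 is normalized to GAPD and total SMAD2/3 and reported as % inhibition.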

[10] = system: Cripto−/− mESC, TGFβ2-induced mesoderm; assay: T gene expression in Cripto−/− mESC, mesoderm induced by TGFβ2; assay type: cell-based, mouse
How it was run: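 Cripto−/− mESC were moved to serum-free conditions as embryoid bodies. At day 2 of EB formation they received 15 ng/ml TGFβ2 together with test compound. T expression was measured by RT-qPCR. Comparisons were made against a no-TGFβ2 control and against TGFβ2 alone. Mean ± SEM of ≥3 biological replicates; Student's t-test.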

[11] = system: TGFβ2 signaling (Lefty1 target gene); assay: Lefty1 mRNA in Cripto−/− mESC, TGFβ2-induced; assay type: cell-based, mouse; details: Cripto−/− mESCs
How it was run: as §1

[12] = system: TGFβ2 signaling; assay: SBE4-Luc; assay type: cell-based, human; details: for IC50: read-out: IC50 TGFβ2 signaling inhibition (SBE4-Luc)
How it was run: (§3)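 HEK293T cells grown in high-glucose DMEM with 1% FBS are co-transfected with SBE4-firefly luciferase and CMV-Renilla luciferase. After 12 h adhesion they are stimulated with Activin A or TGFβ2 (15 ng/ml each), with inhibitor added at the same time. Luminescence is read by dual-luciferase assay. IC50 comes from a log(inhibitor) vs normalized response fit, with toxic doses excluded; Emax is given as % inhibition. Data are mean ± SEM.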

[13] = system: Wnt signaling; assay: Wnt signaling inhibition; assay type: cell-based
[14] = target: TGFBR2 (Homo sapiens, UniProt P37173); assay: TGFBR2 protein levels by Western blot; assay type: cell-based; details: HEK293T, DLD1 and A549 cells, 5μM
[15] = system: TGFBR2; assay: TGFBR2 protein levels by Western blot; assay type: cell-based, human; details: overexpressed in HEK293T, 24h, 5μM
[16] = system: SMAD2/3 phosphorylation induced by Activin A; assay: p-SMAD2/3 Western blot in HEK293T cells, Activin A stimulation; assay type: cell-based, human
How it was run: as §2

[17] = system: mESC; assay: RT-qPCR of germ layer and lineage markers in mESC; assay type: cell-based, mouse
[18] = target: type I (TGFBR1) TGFβ receptor (Homo sapiens, UniProt P36897); assay: TGFBR1 kinase activity; assay type: biochemical
[19] = system: Activin A signaling; assay: SBE4-Luc; assay type: cell-based, human; details: HEK293T, Activin A 15ng/ml
How it was run: as §3

[20] = system: Cripto−/− mESC, Activin A-induced mesoderm; assay: T gene expression in Cripto−/− mESC, mesoderm induced by Activin A; assay type: cell-based, mouse
How it was run: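 Mesoderm assay in Cripto−/− mESCs under serum-free conditions. At day 2 of embryoid body formation, cells are given 15 ng/ml Activin A plus test compound. T (Brachyury) mRNA is quantified by RT-qPCR (SYBR Green) on cDNA from total RNA and compared with no-Activin and Activin-alone controls. Data are mean ± SEM of ≥3 biological replicates; Student's t-test.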

[21] = target: type II (TGFBR2) TGFβ receptor (Homo sapiens, UniProt P37173); assay: TGFBR2 kinase activity; assay type: biochemical
[22] = system: HA-TGFBR2-mCherry; assay: Flow cytometry receptor degradation assay with HA-TGFBR2-mCherry in HEK293T; assay type: cell-based, human
[23] = system: H9 hESC; assay: hESC; assay type: cell-based, human
[24] = system: other tyrosine kinase receptors; assay: Levels of other tyrosine kinase receptors; assay type: cell-based
[25] = added day 3-5 of differentiation
[26] = given at day 1 of differentiation

Sequence of type I (TGFBR1) TGFβ receptor (P36897 34-503, species assumed): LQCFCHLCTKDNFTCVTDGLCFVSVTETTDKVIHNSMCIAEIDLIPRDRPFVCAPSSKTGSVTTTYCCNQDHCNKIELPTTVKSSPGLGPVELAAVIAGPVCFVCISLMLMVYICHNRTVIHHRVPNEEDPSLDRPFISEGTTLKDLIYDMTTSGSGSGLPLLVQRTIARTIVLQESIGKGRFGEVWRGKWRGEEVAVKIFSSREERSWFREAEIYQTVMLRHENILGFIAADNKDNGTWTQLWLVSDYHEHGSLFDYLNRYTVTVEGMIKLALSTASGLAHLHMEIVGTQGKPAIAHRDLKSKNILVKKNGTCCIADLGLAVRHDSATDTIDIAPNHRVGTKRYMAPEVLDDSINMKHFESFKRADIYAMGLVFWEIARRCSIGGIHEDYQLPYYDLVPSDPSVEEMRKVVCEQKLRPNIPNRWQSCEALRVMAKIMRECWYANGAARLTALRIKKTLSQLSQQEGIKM
Sequence of TGFBR2 (Homo sapiens, UniProt P37173) (P37173 23-567): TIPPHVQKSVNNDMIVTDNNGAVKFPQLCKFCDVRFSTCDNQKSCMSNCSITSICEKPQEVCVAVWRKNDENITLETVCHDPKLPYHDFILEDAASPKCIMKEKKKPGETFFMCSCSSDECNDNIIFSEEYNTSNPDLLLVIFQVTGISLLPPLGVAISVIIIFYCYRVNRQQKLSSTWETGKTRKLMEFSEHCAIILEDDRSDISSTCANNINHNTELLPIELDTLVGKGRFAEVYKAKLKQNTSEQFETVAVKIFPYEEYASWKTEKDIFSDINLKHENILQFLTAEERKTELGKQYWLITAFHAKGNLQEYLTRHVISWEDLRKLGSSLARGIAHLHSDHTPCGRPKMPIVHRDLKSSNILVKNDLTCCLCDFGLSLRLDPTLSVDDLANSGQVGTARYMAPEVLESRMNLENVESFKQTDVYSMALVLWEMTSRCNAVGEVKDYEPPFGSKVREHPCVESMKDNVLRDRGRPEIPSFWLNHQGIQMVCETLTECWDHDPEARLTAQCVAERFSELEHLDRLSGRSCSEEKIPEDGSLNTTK
Sequence of type II (TGFBR2) TGFβ receptor (P37173 23-567, species assumed): as the sequence (P37173 23-567) above

## c1cc(-c2cnn3cc(-c4ccc(OCCN5CCCCC5)cc4)cnc23)ccn1 [Dorsomorphin]
[1]
  mesoderm induction (T-GFP+ cells): did not affect mesoderm

## CCOC(=O)C1=C(C)NC2=C(C(=O)CC(C)(C)C2)C1c1ccc(-c2ccccc2)cc1 (stereo not drawn) [ITD-1(+)]
[2]; [25]
  cardiogenesis (Myh6-GFP): drove cardiomyogenesis

## CCOC(=O)C1=C(C)NC2=C(C(=O)CC(C)(C)C2)C1c1ccc(-c2ccccc2)cc1 (stereo not drawn) [ITD-1]
[3]
  induction of Lefty1 in response to Activin A: not to Activin A
[4]
  role of calcium inhibition in ITD-1 activities: no evidence was found for a role through calcium inhibition
[5]
  immediate internalization of TGFBR2: did not block immediate internalization of TGFBR2
[6]
  TGFBR1 protein levels: did not affect TGFBR1
[1]
  mesoderm induction (T-GFP+ cells): diminished the number of mesoderm cells
[7]
  BMP signaling inhibition: not inhibited
[8]
  toxicity as cause of inhibitory activity: Toxicity was not responsible
[9]
  phosphorylation of SMAD2/3 induced by TGFβ2: potently blocked phosphorylation
[10]
  mesoderm induced by TGFβ (T gene expression): selectively blocked mesoderm induced by TGFβ
[11]; 5μM
  induction of Lefty1 in response to TGFβ2: effectively blocked induction
[11]; TGFβ2 treatment
  additional time needed to inhibit Lefty1 expression compared to SB-431542: ~ 3 h
[12]; HEK293T, SBE4-Luc
  efficacy of TGFβ2 signaling inhibition (Emax, % inhibition): 92%
[12]; HEK293T, TGFβ2 15ng/ml
  IC50: 850 nM
[13]
  Wnt signaling inhibition: did not inhibit Wnt signaling; also recorded: not inhibited
[14]
  endogenous TGFBR2 levels: decreased endogenous TGFBR2 levels
[15]
  TGFBR2 protein levels: strongly downregulated TGFBR2 protein levels
[16]
  phosphorylation of SMAD2/3 in response to Activin A: only minimally
[17]; [26]
  germ layer markers at day 5 (RT-qPCR): induced ectoderm at the expense of mesoderm
  lineage markers at day 10 (RT-qPCR): markers for mesoderm tissues such as heart, endothelium, smooth muscle and blood were all downregulated, while neural markers were upregulated
[17]; mESC treated day 3-5
  marker expression at day 5 (RT-qPCR): only the cardiac progenitor specific markers Kdr and Mesp1 were increased
  marker expression at day 10 (RT-qPCR): only cardiac-specific markers were increased
[18]
  TGFBR1 kinase activity: did not block the kinase activity
[19]
  Activin A signal inhibition (SBE4-Luc): weak and partial inhibitor
[20]
  mesoderm induced by Activin A (T gene expression): not by Activin A
[21]
  TGFBR2 kinase activity: did not block the kinase activity
[22]; cell surface receptor
  Emax, maximal depletion of HA-TGFBR2: ~ 80%
[22]; time course, flow cytometry
  time needed to reduce TGFBR2 levels: At least 6 h
  time of maximum reduction of TGFBR2 levels: ≤ 24 h
[22]; total receptor
  Emax, maximal depletion of TGFBR2-mCherry: ~ 50%
[2]; added day 1-3 of differentiation, before mesoderm induction
  cardiogenesis (Myh6-GFP): completely abolished cardiogenesis
[2]; [25]
  cardiogenesis (Myh6-GFP): drove cardiomyogenesis; also recorded: optimally promoted cardiogenesis and beating cell clusters
[23]; added day 1-5, analysed day 6
  enhancement of TNNT2+ cardiomyocyte yield: ~ 30%
  resulting cardiomyocytes (TNNT2+): ~ 60%
[24]
  effect on other tyrosine kinase receptors: did not affect other tyrosine kinase receptors

## c1ccc(-c2[nH]ncc2-c2ccnc3ccccc23)nc1 [LY-364947, reference compound]
[1]
  mesoderm induction (T-GFP+ cells): diminished the number of mesoderm cells
[2]; [25]
  cardiogenesis (Myh6-GFP): drove cardiomyogenesis

## NC(=O)c1ccc(-c2nc(-c3ccc4c(c3)OCO4)c(-c3ccccn3)[nH]2)cc1 [SB-431542, reference compound]
[5]
  immediate internalization of TGFBR2: abolished internalization
[1]
  mesoderm induction (T-GFP+ cells): diminished the number of mesoderm cells
[12]; Homo sapiens, HEK-293T
  IC50: 70 nM
[2]; [25]
  cardiogenesis (Myh6-GFP): drove cardiomyogenesis
[23]; mesoderm patterning stage, data not shown
  cardiogenesis in hESC: completely blocked cardiogenesis

## IWP
[1]
  mesoderm induction (T-GFP+ cells): diminished the number of mesoderm cells

B1: TGFβ2: TGFβ family member ligand added to ESC cultures (protein, UniProt P61812 303-414, looked up)
Transforming growth factor …: ALDAAYCFRNVQDNCCLRPLYIDFKRDLGWKWIHEPKGYNANFCAGACPYLWSSDTQHSRVLSLYNTINPEASASPCCVSQDLEPLTILYYIGKTPKIEQLSNMIVKSCKCS
[2]; [25]
  cardiogenesis (Myh6-GFP): inhibited cardiogenesis
